Most compounds without a hit are left out; they make up all but 9% or so of the library.
M1 agonist – M1 muscarinic receptor agonism | CHO-M1 cells, Fluo-4 calcium fluorescence, agonist mode; stronger effect = higher value | B-score at 10 µM | hit rate 3% among 64,000 | AID 626;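 active = fluorescence rise, raw or as B-score row- and column-corrected plate score, outside the 99.7% band of its plate's samples, either direction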
AP ELISA ortho – orthogonal test for alternative complement pathway inhibitors. hit rate 0.08% among 62,000. Human serum alternative complement pathway, LPS-coated ELISA, C3 deposition; tested in compound mixtures. inhibition, % at 5 µM;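 active = inhibition above 30% in each of the two pooled mixtures holding the compound, so the lower value exceeds 30%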
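Test system: human serum alternative complement pathway, C3 deposition on LPS-coated wells; also added: Plate-bound LPS; doses: 5 µM per compound in ten-compound mixtures; schedule: 1 h at 37 °C; detection: Anti-C3 ELISA, OD 450 nm; evaluation: percent inhibition of C3 deposition onto LPS; repeats: two pool placements per compound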
D1 mod – allosterically modulates the human D1 dopamine receptor | hit rate 5.9% among 58,000 | P21728 | HEK293 D1, CRE-luciferase, dopamine EC30 potentiation; actives deviate in either direction | B-score at 10 µM;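 active = luminescence count or its row- and column-corrected plate score outside the 99.7% band of the plate's sample wells, on either side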
Target sequence (P21728 whole entry, looked up): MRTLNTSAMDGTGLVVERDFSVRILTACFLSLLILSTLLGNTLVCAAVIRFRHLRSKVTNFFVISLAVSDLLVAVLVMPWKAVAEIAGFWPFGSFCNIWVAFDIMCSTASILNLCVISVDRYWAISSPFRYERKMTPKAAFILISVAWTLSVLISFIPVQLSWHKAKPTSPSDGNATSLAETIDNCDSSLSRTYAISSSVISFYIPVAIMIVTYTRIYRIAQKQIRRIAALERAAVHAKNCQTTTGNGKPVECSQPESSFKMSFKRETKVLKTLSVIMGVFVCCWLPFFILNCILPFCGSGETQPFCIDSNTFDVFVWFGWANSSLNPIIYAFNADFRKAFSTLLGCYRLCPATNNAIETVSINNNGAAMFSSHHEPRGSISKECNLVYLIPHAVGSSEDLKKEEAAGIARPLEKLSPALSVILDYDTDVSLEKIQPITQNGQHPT
mHtt clearance – mutant huntingtin protein clearance. AID 853. inhibition, % at 1.5 µM. HeLa Exon1htt(103Q)mCFP, aggregate imaging; zero = plate's median compound well. hit rate 0.42% among 47,000;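 active = inhibition of aggregate fluorescence above about 70%, also judged a hit by eye on the cell image, limit read from the data, passing the limit was not always enough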;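 note: cells exposed to compound for three days before fixation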
M1 antag – antagonists of rat M1 muscarinic receptor | CHO-M1 cells, Fluo-4 calcium, ACh EC80 antagonist mode; stronger effect = lower value | hit rate 3.4% among 64,000 | P08482 | B-score at 10 µM;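 active = calcium fluorescence response, raw or row-and-column corrected B-score, differing from the plate sample mean either way at a set confidence level, mostly lower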
D1 PAM confirm – confirmation of human D1 dopamine receptor allosteric modulators; shares compounds with D1 mod; HEK293 D1 CRE-luciferase, dopamine EC30 potentiation; stronger effect = higher value; luminescence at 10 µM; hit rate 88% among 2,200; AID 642;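 active = luminescence in either of two replicates above the same-plate mean plus 3 SD of the low-dose dopamine control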
D1 ag no DA – activates D1 CRE-luciferase signal without dopamine present. hit rate 0.8% among 1,900. luminescence at 10 µM. shares compounds with D1 mod. HEK293 D1 CRE-luciferase, luminescence, no dopamine; stronger effect = higher value. AID 646; in the data active = luminescence above about 3900
Isoprot counter – isoproterenol response counter-screen activity for D1 modulators; shares compounds with D1 mod; HEK293 D1 CRE-luciferase, isoproterenol EC30 counter-screen; calls only at 10 µM; hit rate 63% among 2,200; AID 647;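 active = luminescence in either replicate above plate mean of wells with a partly effective reference agonist dose plus 3 SD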;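 note: isoproterenol raises cAMP through native beta-adrenoceptor Gs so signal bypasses D1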
Large screens that a line does not name were inactive (follow-up assays come after a bar, where shown).

CC(=O)c1c(C)[nH]c(C(=O)OCC(=O)Nc2cc(C(F)(F)F)ccc2N2CCOCC2)c1C	none (no result: mHtt clearance)
CNc1oc(-c2ccccc2)nc1C#N	D1 mod 7.4 (no result: mHtt clearance) | D1 PAM confirm 11304 | D1 ag no DA inactive | Isoprot counter active
C=CCn1c(C(C)NC(=O)COC)nc2ccccc21 (centres undefined)	D1 mod 5.4 (no result: mHtt clearance) | D1 PAM confirm inactive | D1 ag no DA inactive | Isoprot counter inactive
O=C(N1CCOCC1)N(CCN1CCOCC1)Cc1cccc(Cl)c1	none (no result: mHtt clearance)
CNc1nc(Sc2ccc(C)cc2)cc(C(F)(F)F)n1	none (no result: M1 agonist, AP ELISA ortho, D1 mod, M1 antag)
COc1ccc(CNc2oc(-c3ccccc3)nc2C#N)cc1	D1 mod 10 (no result: mHtt clearance) | D1 PAM confirm 18596 | D1 ag no DA inactive | Isoprot counter active
COC(=O)c1sccc1NC(=O)c1ccncc1	D1 mod 11 (no result: mHtt clearance) | D1 PAM confirm 14580 | D1 ag no DA inactive | Isoprot counter active
CC1CCN(c2nc3c(c(=O)[nH]c(=O)n3C)n2Cc2ccccc2Cl)CC1	D1 mod 6.17 | D1 PAM confirm 14268 | D1 ag no DA inactive | Isoprot counter active
Cc1c(C(=O)NCCSCc2c(Cl)cccc2Cl)cccc1[N+](=O)[O-]	none (no result: M1 agonist, AP ELISA ortho, D1 mod, M1 antag)
CCOC(=O)C1=C(c2ccccc2)N2CCS(=O)(=O)N=C2S1	D1 mod 7.12 | D1 PAM confirm 9940 | D1 ag no DA inactive | Isoprot counter inactive
CCN(CCCNC(=O)CN(C)S(=O)(=O)c1cccc2nsnc12)c1cccc(C)c1	D1 mod 3.5 | D1 PAM confirm 13504 | D1 ag no DA inactive | Isoprot counter inactive
c1cnc2c(SCc3ccc(-c4nnco4)cc3)cccc2c1	D1 mod 5.3 | D1 PAM confirm 8332 | Isoprot counter active
CCN1CCN(CCC(=O)Nc2ccccc2OC)CC1	none
COc1cccc(N2CCN(Cc3coc4c(Cl)cc(Cl)cc4c3=O)CC2)c1	none (no result: mHtt clearance)
COc1cc2c(cc1OC)C(C(=O)Nc1ccc3c(c1)OCCO3)C1c3ccccc3CCN1C2=O (centres undefined)	D1 mod 4.1 | D1 PAM confirm 6868 | D1 ag no DA inactive | Isoprot counter inactive
CCc1cccc(Nc2cc(C)nc3nc(C)nn23)c1	none (no result: mHtt clearance)
COc1ccc(-c2nc(CSCC(=O)N3CCc4ccccc4C3)c(C)o2)cc1OC	D1 mod 7.8 (no result: mHtt clearance) | D1 PAM confirm inactive | D1 ag no DA inactive | Isoprot counter active
Cc1c(C(=O)NCc2cccs2)oc2ccc(S(=O)(=O)N3CCOCC3)cc12	none (no result: D1 mod, mHtt clearance)
COC(=O)c1c(-c2ccccc2)csc1NC(=O)c1ccco1	D1 mod 4.93 | D1 PAM confirm 6288 | D1 ag no DA inactive | Isoprot counter inactive
C1=CC2CC1CC2CNCc1ccco1 (centres undefined)	none (no result: AP ELISA ortho, mHtt clearance)
CC(=O)C(C)Oc1ccc2c3c(c(=O)oc2c1C)CCCC3 (centres undefined)	D1 mod 3.2, mHtt clearance inconclusive | D1 PAM confirm 9268 | D1 ag no DA inactive | Isoprot counter active
CCOC(=O)C(C)Oc1cccc2c(=O)n(CC(=O)NCc3ccco3)ccc12 (centres undefined)	D1 mod 3.27 | D1 PAM confirm 6652 | D1 ag no DA inactive | Isoprot counter inactive
CC(=O)c1cccc(OCC(=O)c2cc(C)n(-c3cc(C)on3)c2C)c1	none
O=C(C1CCCO1)N1CCC(O)(c2ccccc2)CC1 (centres undefined)	none
CCc1nc2scc(-c3ccccc3)c2c(=O)n1N	D1 mod 6.55 | D1 PAM confirm 14056 | D1 ag no DA inactive | Isoprot counter active
CCCCSC1=C(C#N)C(c2ccccc2C)C(C(=O)OCC)C(=O)N1 (centres undefined)	none
CNc1nc(C)c(C(=O)OCC(=O)OC)s1	D1 mod 9.36 (no result: M1 agonist, mHtt clearance, M1 antag) | D1 PAM confirm 13828 | D1 ag no DA inactive | Isoprot counter inactive
O=C(C1CC1)N1CCN=C1SCc1cccc(C(F)(F)F)c1	none
CCN(CC)CCCN1C(=O)C(=O)/C(=C(/O)c2ccc(OC)c(Cl)c2)C1c1ccco1 (centres undefined)	none (no result: mHtt clearance)
COc1ccc(-c2coc3cc(OC)cc(O)c3c2=O)cc1	none (no result: M1 agonist, AP ELISA ortho, D1 mod, M1 antag)
c1ccc(Nc2nc3ccccc3n3cnnc23)cc1	D1 mod 4.2 (no result: mHtt clearance) | D1 PAM confirm 15712 | D1 ag no DA inactive | Isoprot counter inactive
CCOC(=O)N1CCN(S(=O)(=O)c2cccc3ccc(C)nc23)CC1	none (no result: mHtt clearance)
N#Cc1c(-c2ccccc2)cc(-c2ccco2)c(C#N)c1N	D1 mod 2.87 (no result: mHtt clearance) | D1 PAM confirm 6724 | Isoprot counter inactive
Cn1c(NC(=O)C(C)(C)Oc2ccc(Cl)cc2)cc(=O)n(C)c1=O	none (no result: mHtt clearance)
COc1ccc(-c2cc(OC)c3c(C)oc(C)c3c(=O)c2)cc1OC	D1 mod 3.8 | D1 PAM confirm 12580 | D1 ag no DA inactive | Isoprot counter active
Cn1c(Cn2c(=O)sc3ccccc32)nnc1SCC(=O)NCCc1ccccc1	none (no result: mHtt clearance)
COc1ccc(N2CCN(c3ccc(NC(=O)c4ccc5c(c4)OCO5)cc3C#N)CC2)cc1	D1 mod 6.38 (no result: mHtt clearance) | D1 PAM confirm inactive | Isoprot counter inactive
CCN(CCNC(=O)CC1Oc2ccccc2NC1=O)c1ccccc1 (centres undefined)	D1 mod 3 | D1 PAM confirm inactive | D1 ag no DA inactive | Isoprot counter inactive
COCCOC(=O)C(C#N)c1nc2ccccc2nc1N1CCCC1 (centres undefined)	none
Cc1cc2c(c(N)n1)c(=O)oc1ccccc12	D1 mod 22.2 (no result: mHtt clearance) | D1 PAM confirm 19088 | Isoprot counter active
Cc1cc(C)n2nc(SCC(=O)NCc3ccco3)nc2n1	none
CCOc1ccccc1NC(=O)CCSc1nc2n[nH]c(C)c2c(=N)n1-c1ccccc1Cl	D1 mod 3.83 (no result: mHtt clearance) | D1 PAM confirm 11132 | D1 ag no DA inactive | Isoprot counter active
Cc1ccc(C(=O)C2CCN(CC(=O)Nc3nc(C)cs3)CC2)cc1	none (no result: M1 agonist, AP ELISA ortho, D1 mod, M1 antag)
COc1ccc(CC(=O)Nc2cccc(-c3nnc(-c4ccc(C)cc4)o3)c2)cc1OC	none (no result: mHtt clearance)
CCOC(=O)c1c(-c2cccs2)csc1NC(=O)CN1CCOCC1	D1 mod 11 (no result: mHtt clearance) | D1 PAM confirm 19940 | D1 ag no DA inactive | Isoprot counter active
CCCOc1ccc(C(C)=O)cc1CSc1nc(O)cc(=O)[nH]1	none (no result: M1 agonist, AP ELISA ortho, D1 mod, M1 antag)
COc1ccc(CCNC(=O)c2c(O)c3c([nH]c2=O)CCCC3)cc1	none
CCOC(=O)c1c(NC(=O)CN2CCOCC2)sc2c1CCCC2=O	D1 mod 5.4 (no result: mHtt clearance) | D1 PAM confirm 8480 | D1 ag no DA inactive | Isoprot counter active
CN(Cc1ccccc1)c1nc2c(c(=O)[nH]c(=O)n2C)n1Cc1ccccc1Cl	D1 mod 17.3 | D1 PAM confirm 21184 | D1 ag no DA inactive | Isoprot counter active
CNC(=O)N(C1=NCC(C)(C)S1)c1ccc(F)c(Cl)c1	D1 mod 11 | D1 PAM confirm 25560 | D1 ag no DA inactive | Isoprot counter active
Clc1ccc2[nH]c3c(NCCN4CCOCC4)ncnc3c2c1	none (no result: AP ELISA ortho, mHtt clearance)
